Screens (PubChem)
Shown are actives, neighbours in structure and some others; about 1.7% of the full set was active somewhere.
Cneo AK release: Cryptococcus neoformans lysis via adenylate kinase release; lysis activity, % at 15 µM; hit rate 0.2% among 360,000; C. neoformans lysis, adenylate kinase release luminescence, 4 h; normalised: neutral wells 0, clomiphene wells 100;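 active = mean lysis activity across replicates of at least 80%, whatever share of replicates individually reach that level; inactive = mean lysis activity below 80%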
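read-out = cell lysis signal | test system = log-phase Cryptococcus neoformans yeast cells | input = cells at 5 × 10^6 per mL | medium = fresh YPD growth medium | signal = luminescent adenylate kinase detection reagent | timing = 4 h at 37 °C static, read 1 h later | dosing = single dose | controls = Clomiphene as positive lysis control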
CaV13 FRET inh: Disruptors of the CACNA1D IQ motif to Ca2+-dependent inactivation inhibitor domain association, primary screening, Förster resonance energy transfer in intact living …; HEK cells, CFP/YFP FRET ICDI-IQ, plate reader, 10 min; percent FRET-ratio fall versus neutral wells; inhibition, % at 12.3 µM; hit rate 0.098% among 340,000;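 active = mean replicate inhibition of at least 30% and at least 1% of replicates passing that level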;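 also: 0% = median of the neutral control wells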
rRNA inh HTS: inhibitors of bacterial rRNA selective over humanized ribosomes; E. coli WT GFP vs humanized-ribosome RFP mutants, fluorescence, 24 h; active compounds read low; DMSO median 0, no signal -100; GFP signal change (wild-type ribosome), % (test concentration not listed); hit rate 1.6% among 350,000; AID 720706;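 active = significant combined selectivity score with lowered wild-type GFP, culture density cut under 30%, mutant RFP and density less affected; inactive = any of these conditions unmet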
CFTR F508del cor: CFTR F508del correction in bronchial cells; CFBE cells, YFP halide quenching; stimulated with forskolin plus potentiator P3; % fluorescence drop versus neutral controls; activity (quench increase), % at 7.58 µM; hit rate 0.36% among 350,000; AID 720511;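 active = mean added fluorescence quench of at least 8% versus neutral control, with both replicates also reaching 8%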;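 also: cells transiently co-express mutant CFTR-F508del with the halide-sensitive YFP; corrector assay measuring rescue of mutant channel to the surface after 24 h compound exposure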
* marks the source's active call; other numbers are inactive results; . = not tested or not shown.

SMILES	Cneo AK release	CaV13 FRET inh	rRNA inh HTS	CFTR F508del cor
COc1cccc(N2CCN(C(=O)c3ccc(CS(=O)Cc4ccccc4Cl)o3)CC2)c1 (stereo not drawn)	-2	-2	-31*	0
O=C(C[C@H]1CC[C@H](NC(=O)Nc2ccccc2F)[C@H](CO)O1)NCc1ccc(F)cc1	.	.	1	0
NS(=O)(=O)c1ccc(CCNC(=O)C(=O)c2c[nH]c3ccccc23)cc1	.	-2	-22*	3
CNC[C@H]1OCCCC[C@@H](C)Oc2ccc(NC(=O)c3ccccc3)cc2C(=O)N([C@@H](C)CO)C[C@@H]1C	.	.	3	-7
O=C(O)C/C(=C\c1cccc(NC(=O)c2ccccc2Cl)c1)c1nc2ccccc2s1	112*	-6	-35*	1
C[C@H]1CN([C@@H](C)CO)C(=O)c2cc(NC(=O)CCC(F)(F)F)ccc2O[C@H]1CN(C)S(=O)(=O)c1cn(C)cn1	0	.	5	1
COc1ccc(Cl)cc1NC(=S)N(Cc1cccnc1)Cc1ccco1	.	-6	-24*	2
C[C@@H]1CN([C@@H](C)CO)C(=O)Cc2cc(NC(=O)Nc3cccc4ccccc34)ccc2O[C@@H]1CN(C)Cc1ccc(C(=O)O)cc1	115*	.	-5	0
CC(C)c1ccc2oc(=O)cc(CN3CCN(c4ccccc4)CC3)c2c1	4	0	.	.
Cc1cc(-c2ccccc2)nc(N(C)NC(=O)C2CC2)c1S(C)(=O)=O	-2	-5	7	8.5*
Cc1cc(/C=C(\C#N)C(=O)Nc2ccccc2)c(C)n1-c1ccc(C(=O)O)cc1	-4	-2	-22	-2
CCn1c2ccccc2c2cc([N+](=O)[O-])ccc21	.	-5	10	0
CCC(=O)N1[C@H](CO)[C@H](c2ccc(-c3ccc(F)cc3)cc2)[C@@H]1CNC(C)=O	82*	.	2	1
O=C(C[C@@H]1CC[C@@H]2[C@H](COC[C@@H](O)CN2C(=O)Nc2ccc(Cl)cc2)O1)NC1Cc2ccccc2C1	109*	.	-60	0
CCCN(C)C[C@@H]1Oc2cc(C#CCOC)ccc2S(=O)(=O)N([C@@H](C)CO)C[C@@H]1C	0	.	1	1
COc1ccc(NC(=O)N[C@H]2CC[C@@H](CCNS(=O)(=O)c3ccccc3F)O[C@H]2CO)cc1	-5	.	-6	-1
Cc1ccc(NC(=O)c2ccc(NCCN)c([N+](=O)[O-])c2)cc1	.	.	10	.
O=C(C[n+]1cccc(CNC(=O)c2ccc(OC(F)F)cc2)c1)Nc1cccc(C(F)(F)F)c1	5	-14	.	.
S=c1[nH]nc(-c2cc(-c3ccccc3)n[nH]2)n1/N=C/c1ccccc1	-1	-4	-15*	1
Cc1nn(-c2ccccc2)c(Cl)c1/C=C1\SC(=S)N(CCCCCC(=O)O)C1=O	.	-5	-32*	-3
O=C(c1ccc(F)cc1)N1CCOC(c2nc(-c3ccc(F)cc3)no2)C1 (stereo not drawn)	1	-11	-25*	-3
CCOC(=O)C1CCN(C(=O)c2cc3c(=O)n4ccccc4nc3s2)CC1	-18	.	1	0
O=C(c1cccnc1)N1CC(=O)N2[C@H](CO)[C@H](c3ccc(/C=C/c4ccccc4)cc3)[C@@H]2C1	.	.	1	0
O=C(C[C@H]1C[C@H]2c3cc(NC(=O)NC4CCCC4)ccc3O[C@H]2[C@@H](CO)O1)NCc1ccc(Cl)cc1	12	.	-1	-3
COc1ccc2cc(CN(Cc3cccnc3)Cc3nnnn3Cc3ccccc3)c(=O)[nH]c2c1	.	-8	-28*	3
SMILES	Cneo AK release	CaV13 FRET inh	rRNA inh HTS	CFTR F508del cor
C[C@H]1CN([C@@H](C)CO)C(=O)c2cc(NC(=O)Cn3cnnn3)ccc2O[C@@H]1CN(C)Cc1ccc(Oc2ccccc2)cc1	-2	.	2	1
C[C@@H]1CN([C@H](C)CO)C(=O)Cc2cc(NC(=O)Nc3ccc4c(c3)OCO4)ccc2O[C@H]1CN(C)Cc1ccc(Oc2ccccc2)cc1	42	.	1	-2
C[C@H]1CN([C@@H](C)CO)C(=O)Cc2cc(NC(=O)Nc3cccc4ccccc34)ccc2O[C@H]1CN(C)C(=O)Nc1cccc2ccccc12	-2	.	-5	-1
O=C(N/N=C/c1ccccn1)c1cccc(S(=O)(=O)Nc2ccccc2Cl)c1	.	7	-40*	-2
C[C@@H]1CN([C@H](C)CO)C(=O)c2cccc(NC(=O)c3nc4ccccc4s3)c2O[C@@H]1CN(C)Cc1ccncc1	-1	.	-8	-1
O=C(c1ccc(Cl)c(S(=O)(=O)N2CCCCC2)c1)N1CCN(c2ccccc2)CC1	-3	-6	.	2
N#Cc1nc(NCC(F)F)nc(Nc2cc(F)cc(F)c2)n1	-7	-8	.	8.0*
CN(CC(=O)Nc1ccccc1Cl)C(=O)CSc1nc2ccccc2s1	1	-19	-26*	.
